Data published in article PMC4744243 (Oncogene, 2015).
Read-outs that look alike come from different tables or passages of the source.

Experiments:
[1] = test system: K-R2- and K-R10-derived cell clones; format: cell-based; conditions: four K-R2- and K-R10-derived clones; 6-day
[2] = test system: H3K27Me2 and Me3 in K-P cells; assay: Western blot of H3K27 methylation; format: cell-based; conditions: K-P cells treated with increasing doses
[3] = biological target: PRC2^Y641N/Y661D (Homo sapiens, UniProt Q15910, Y641N/Y661D); format: biochemical; conditions: for IC50: read-out: IC50 Y641N/Y6661D, [SAM] 20 μM
[4] = test system: EZH2 Y641 mutant; conditions: read-out: half-maximal inhibition (IC50); cited from earlier work
[5] = biological target: PRC2^WT (Homo sapiens, UniProt Q15910); format: biochemical; conditions: read-out: IC50 WT, [SAM] 1 µM
[6] = test system: H3K4, K9, K36 and K79 methylation; assay: Western blot and histone profiling of other H3 methylation marks; format: cell-based; conditions: 2 or 10 µM, 3 days
In short: (§1)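 Karpas422 parental cells were grown in RPMI-1640 with 10% FBS at 37 °C and 5% CO2. Histones were extracted from pellets of 5 × 10^6 cells with a histone purification kit. Free lysines were blocked by derivatization, and methylated H3 peptides were then analysed by high-resolution mass spectrometry.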

[7] = test system: K-P (KARPAS422-parental cells); format: cell-based; conditions: 10 μM for 6 days
[8] = test system: EZH2 WT; conditions: read-out: half-maximal inhibition (IC50); cited from earlier work
[9] = biological target: PRC2^Y111L (Homo sapiens, UniProt Q15910, Y111L); format: biochemical; conditions: for IC50: read-out: IC50 Y111L, [SAM] 1 µM; for IC50 Y111L: [SAM] 20 μM
[10] = test system: H3K27Me3 peptides in K-P cells; assay: Histone tail profiling by mass spectrometry; format: cell-based; conditions: 2 or 10 µM, 3 days, vs DMSO control
In short: as §1

[11] = test system: WSU-DLCL2 xenograft; conditions: high-dose; 28-day treatment cycle; cited from earlier work
[12] = test system: tumor xenograft; conditions: high-dose treatment; after cessation of the dosing; cited from earlier work
[13] = test system: K-P (KARPAS422-parental cells); conditions: 6-day, compared with EI1

PRC2^Y111L, sequence (Q15910 whole entry Y111L): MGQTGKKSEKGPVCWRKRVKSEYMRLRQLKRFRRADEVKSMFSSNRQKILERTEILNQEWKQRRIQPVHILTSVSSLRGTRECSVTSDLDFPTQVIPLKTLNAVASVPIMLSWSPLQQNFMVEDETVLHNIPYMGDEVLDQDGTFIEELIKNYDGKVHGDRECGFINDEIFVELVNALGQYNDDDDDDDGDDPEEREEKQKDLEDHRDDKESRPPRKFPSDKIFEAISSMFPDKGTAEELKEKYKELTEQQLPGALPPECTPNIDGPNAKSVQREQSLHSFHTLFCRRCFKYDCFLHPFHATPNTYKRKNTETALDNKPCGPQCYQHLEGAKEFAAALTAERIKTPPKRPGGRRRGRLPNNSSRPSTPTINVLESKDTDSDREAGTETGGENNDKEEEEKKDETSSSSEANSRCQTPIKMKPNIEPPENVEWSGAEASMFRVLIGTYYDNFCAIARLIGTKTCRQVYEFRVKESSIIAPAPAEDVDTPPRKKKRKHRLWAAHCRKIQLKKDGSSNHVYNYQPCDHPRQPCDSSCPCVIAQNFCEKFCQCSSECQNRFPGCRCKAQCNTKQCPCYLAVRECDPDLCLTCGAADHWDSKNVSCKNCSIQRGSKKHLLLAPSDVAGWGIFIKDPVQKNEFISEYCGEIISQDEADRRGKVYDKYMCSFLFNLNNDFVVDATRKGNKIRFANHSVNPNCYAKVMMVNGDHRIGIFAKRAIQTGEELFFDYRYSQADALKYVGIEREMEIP
PRC2^Y111L, sequence (O75530 whole entry partner): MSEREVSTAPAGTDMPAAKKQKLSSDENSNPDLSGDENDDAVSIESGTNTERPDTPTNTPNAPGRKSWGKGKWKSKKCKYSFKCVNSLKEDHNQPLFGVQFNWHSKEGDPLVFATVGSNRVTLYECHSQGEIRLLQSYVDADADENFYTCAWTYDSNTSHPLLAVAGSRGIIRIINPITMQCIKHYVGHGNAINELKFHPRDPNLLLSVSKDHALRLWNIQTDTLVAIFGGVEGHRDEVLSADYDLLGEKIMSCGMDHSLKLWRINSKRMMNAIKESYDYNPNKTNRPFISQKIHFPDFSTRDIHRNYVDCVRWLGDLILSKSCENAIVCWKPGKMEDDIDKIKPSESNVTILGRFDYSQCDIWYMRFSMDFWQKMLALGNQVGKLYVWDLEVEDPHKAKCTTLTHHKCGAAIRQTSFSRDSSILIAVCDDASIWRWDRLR
PRC2^Y111L, sequence (Q15022 whole entry partner): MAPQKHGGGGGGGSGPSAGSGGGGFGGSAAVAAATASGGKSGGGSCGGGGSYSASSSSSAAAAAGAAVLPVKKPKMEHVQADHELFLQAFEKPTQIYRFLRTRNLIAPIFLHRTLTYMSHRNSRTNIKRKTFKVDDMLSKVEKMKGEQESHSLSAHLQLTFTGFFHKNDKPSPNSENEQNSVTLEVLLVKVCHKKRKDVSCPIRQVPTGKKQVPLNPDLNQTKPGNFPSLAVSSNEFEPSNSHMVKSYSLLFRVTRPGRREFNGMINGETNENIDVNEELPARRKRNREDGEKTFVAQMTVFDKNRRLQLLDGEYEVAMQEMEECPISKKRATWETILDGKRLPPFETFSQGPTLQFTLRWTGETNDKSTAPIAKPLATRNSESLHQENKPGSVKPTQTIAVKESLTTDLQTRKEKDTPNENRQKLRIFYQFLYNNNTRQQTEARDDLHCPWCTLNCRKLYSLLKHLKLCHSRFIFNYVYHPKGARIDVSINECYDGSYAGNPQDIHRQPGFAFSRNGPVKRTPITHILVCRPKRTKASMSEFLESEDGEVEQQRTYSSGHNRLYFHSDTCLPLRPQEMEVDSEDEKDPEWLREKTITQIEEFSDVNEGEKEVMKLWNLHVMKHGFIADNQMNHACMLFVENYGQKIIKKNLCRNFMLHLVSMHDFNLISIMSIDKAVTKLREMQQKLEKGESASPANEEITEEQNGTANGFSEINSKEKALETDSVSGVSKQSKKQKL
PRC2^Y641N/Y661D, sequence (Q15910 whole entry Y641N/Y661D): as the sequence (Q15910 whole entry Y111L) above, with L111Y, Y641N, Y661D counted along it
PRC2^Y641N/Y661D, sequence (O75530 whole entry partner): as the sequence (O75530 whole entry partner) above
PRC2^Y641N/Y661D, sequence (Q15022 whole entry partner): as the sequence (Q15022 whole entry partner) above
PRC2^WT, sequence (Q15910 whole entry): as the sequence (Q15910 whole entry Y111L) above, with L111Y counted along it
PRC2^WT, sequence (O75530 whole entry partner): as the sequence (O75530 whole entry partner) above
PRC2^WT, sequence (Q15022 whole entry partner): as the sequence (Q15022 whole entry partner) above

SMILES	growth inhibition in cell proliferation assay [1]	H3K27Me2 and Me3 levels (western blot) [2]	IC50 against PRC2^Y641N/Y661D, fold weaker compared with PRC2^Y641N ([3]; 1 μM SAM, both H3K27Me1 and Me2 substrates) [fold]	IC50 ([3]; substrate H3K27Me1 peptide) [nM]	IC50 ([3]; substrate H3K27Me2 peptide) [nM]	IC50 [4] [nM]	IC50 ([5]; substrate H3K27Me0 peptide) [nM]	IC50 ([5]; substrate H3K27Me1 peptide) [nM]	decrease in H3K4, K9, K36 and K79 methylation [6]	reduction of BrdU incorporation compared with DMSO control [7] [%]	IC50 [8] [nM]	IC50 ([9]; substrate H3K27Me0 peptide) [nM]	IC50 ([9]; substrate H3K27Me1 peptide) [nM]	IC50 Y111L ([9]; substrate H3K27Me0 peptide)	IC50 Y111L ([9]; substrate H3K27Me1 peptide)	decrease of K27Me3 methylated peptides [10] [fold]	anti-tumor effect in WSU-DLCL2 xenograft model [11]	anti-tumor effect in tumor xenograft studies [12]	growth arrest (growth inhibition) in proliferation assay [13]
CCC(CC)n1ccc2c(C(=O)NCc3c(C)cc(C)[nH]c3=O)cc(C#N)cc21 [EI1]	refractory	both H3K27Me2 and Me3 levels decreased	> 300	> 25000	> 25000	10 to 20	20	9	no noticeable decrease	> 90	10 to 20	3100	4200	inactive	inactive	> 2			
CCN(c1cc(-c2ccc(CN3CCOCC3)cc2)cc(C(=O)NCc2c(C)cc(C)[nH]c2=O)c1C)C1CCOCC1 [EPZ-6438, reference compound]	refractory								no noticeable decrease	> 90							partial tumor regression	complete tumor regression without tumor regrowth	more potent in inducing growth arrest
